Measured values published in ChEMBL document CHEMBL3861959, “Synthesis and antiproliferative evaluation of novel 2-(4H-1,2,4-triazole-3-ylthio)acetamide derivatives as inducers of apoptosis in cancer cells” (Eur J Med Chem, 2016).

Assays:
[1] = Antiviral activity against HIV2 ROD infected in human MT4 cells assessed as protection against virus-induced cytopathic effect after 5 days MTT assay; format: functional, cell-based, Human immunodeficiency virus type 2 (ISOLATE ROD); conditions: Human immunodeficiency virus 2, MT4, 120 h
Method in brief: (§1)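 HIV-1 strain IIIB and HIV-2 strain ROD in MT-4 cells, MTT-based. Test compounds in serial five-fold dilutions, in triplicate wells run alongside mock-infected cells, with untreated infected and mock controls. MT-4 cells resuspended at 6 × 10^5 cells/mL. Absorbance read at 540 and 690 nm, median OD of three wells. EC50 is the 50% effective concentration.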

[2] = Cytotoxicity against human PC3 cells assessed as cell growth at 10^-5 M after 48 hrs by SRB assay relative to control; format: functional; conditions: PC-3, 48 h, read-out: Activity
Method in brief: (§2)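 NCI single-dose primary screen run under the US NCI protocol. Compounds tested at 10 µM across the 60-cell-line panel, with growth percent reported for each line.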

[3] = Cytotoxicity against human EKVX cells assessed as cell growth at 10^-5 M after 48 hrs by SRB assay relative to control; format: functional; conditions: read-out: Activity; method in brief: as §2
[4] = Cytotoxicity against human OVCAR4 cells assessed as cell growth at 10^-5 M after 48 hrs by SRB assay relative to control; format: functional; conditions: OVCAR-4, 48 h, read-out: Activity; method in brief: as §2
[5] = Cytotoxicity against human HCT116 cells assessed as cell growth at 10^-5 M after 48 hrs by SRB assay relative to control; format: functional; conditions: HCT-116, 48 h, read-out: Activity; method in brief: as §2
[6] = Cytotoxicity against human SF295 cells assessed as cell growth at 10^-5 M after 48 hrs by SRB assay relative to control; format: functional; conditions: SF-295, 48 h, read-out: Activity; method in brief: as §2
[7] = Selectivity index, ratio of CC50 for human MT4 cells to EC50 for HIV2 ROD; format: toxicity, cell-based; conditions: read-out: Ratio CC50/EC50
Method in brief: (§3)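 HIV-1 IIIB and HIV-2 ROD tested in MT-4 cells by MTT. Serial fivefold dilutions of compound added to triplicate mock- and virus-infected wells. MT-4 cells at 6 × 10^5 cells/mL. Absorbance read at 540/690 nm; median OD of three wells used. CC50 is the concentration reducing mock-infected OD540 by 50%. […]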

[8] = Cytotoxicity against human SN12C cells assessed as cell growth at 10^-5 M after 48 hrs by SRB assay relative to control; format: functional; conditions: read-out: Activity
Method in brief: (§4)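 Single-dose NCI 60-cell-line screen run under the US NCI protocol. Compounds tested at 10 µM. Read-out is growth percent for each cell line.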

[9] = Cytotoxicity against human SK-MEL-28 cells assessed as cell growth at 10^-5 M after 48 hrs by SRB assay relative to control; format: functional; conditions: SK-MEL-28, 48 h, read-out: Activity; method in brief: as §4
[10] = Cytotoxicity against mouse NIH/3T3 cells assessed as decrease in cell survival after 48 hrs by MTT assay; format: toxicity, NIH3T3
[11] = Cytotoxicity against human SK-MEL-5 cells assessed as cell growth at 10^-5 M after 48 hrs by SRB assay relative to control; format: functional; conditions: SK-MEL-5, 48 h, read-out: Activity; method in brief: as §4
[12] = Cytotoxicity against human MDA-MB-231 cells assessed as cell growth at 10^-5 M after 48 hrs by SRB assay relative to control; format: functional; conditions: MDA-MB-231, 48 h, read-out: Activity; method in brief: as §2
[13] = Cytotoxicity against human NCI-H226 cells assessed as cell growth at 10^-5 M after 48 hrs by SRB assay relative to control; format: functional; conditions: NCI-H226, 48 h, read-out: Activity; method in brief: as §2
[14] = Cytotoxicity against human U251 cells assessed as cell growth at 10^-5 M after 48 hrs by SRB assay relative to control; format: functional; conditions: U-251, 48 h, read-out: Activity; method in brief: as §4
[15] = Cytotoxicity against human NCI-H460 cells assessed as cell growth at 10^-5 M after 48 hrs by SRB assay relative to control; format: functional; conditions: NCI-H460, 48 h, read-out: Activity; method in brief: as §2
[16] = Cytotoxicity against human COLO205 cells assessed as cell growth at 10^-5 M after 48 hrs by SRB assay relative to control; format: functional; conditions: COLO 205, 48 h, read-out: Activity; method in brief: as §2
[17] = Cytotoxicity against human OVCAR5 cells assessed as cell growth at 10^-5 M after 48 hrs by SRB assay relative to control; format: functional; conditions: OVCAR-5, 48 h, read-out: Activity; method in brief: as §2
[18] = Cytotoxicity against human HL-60(TB) cells assessed as cell growth at 10^-5 M after 48 hrs by SRB assay relative to control; format: functional; conditions: HL-60, 48 h, read-out: Activity
Method in brief: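 NCI-60 one-dose primary screen run by the US NCI under its protocol. Single concentration of 10 µM across the 60-line human tumour panel, which includes HL-60(TB). Read-out is growth percent for each cell line. Lines reduced to about 32% growth or less are taken forward to full-panel testing over a 5-log dose range.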

[19] = Cytotoxicity against human MDA-MB-435 cells assessed as cell growth at 10^-5 M after 48 hrs by SRB assay relative to control; format: functional; conditions: MDA-MB-435, 48 h, read-out: Activity; method in brief: as §2
[20] = Selectivity index, ratio of CC50 for human MT4 cells to EC50 for HIV1 3B; format: toxicity, cell-based; conditions: read-out: Ratio CC50/EC50; method in brief: as §3
[21] = Cytotoxicity against human Caki1 cells assessed as cell growth at 10^-5 M after 48 hrs by SRB assay relative to control; format: functional; conditions: CAKI-1, 48 h, read-out: Activity; method in brief: as §2
[22] = Cytotoxicity against human BT549 cells assessed as cell growth at 10^-5 M after 48 hrs by SRB assay relative to control; format: functional; conditions: BT-549, 48 h, read-out: Activity; method in brief: as §2
[23] = Cytotoxicity against human HCT15 cells assessed as cell growth at 10^-5 M after 48 hrs by SRB assay relative to control; format: functional; conditions: HCT-15, 48 h, read-out: Activity; method in brief: as §2
[24] = Cytotoxicity against human SKOV3 cells assessed as cell growth at 10^-5 M after 48 hrs by SRB assay relative to control; format: functional; conditions: SK-OV-3, 48 h, read-out: Activity; method in brief: as §4
[25] = Cytotoxicity against human SNB19 cells assessed as cell growth at 10^-5 M after 48 hrs by SRB assay relative to control; format: functional; conditions: SNB-19, 48 h, read-out: Activity; method in brief: as §4
[26] = Cytotoxicity against human HT-29 cells assessed as cell growth at 10^-5 M after 48 hrs by SRB assay relative to control; format: functional; conditions: HT-29, 48 h, read-out: Activity; method in brief: as §2
[27] = Cytotoxicity against human IGROV1 cells assessed as cell growth at 10^-5 M after 48 hrs by SRB assay relative to control; format: functional; conditions: IGROV-1, 48 h, read-out: Activity; method in brief: as §2
[28] = Cytotoxicity against human UO31 cells assessed as cell growth at 10^-5 M after 48 hrs by SRB assay relative to control; format: functional; conditions: UO-31, 48 h, read-out: Activity; method in brief: as §4
[29] = test system: Human immunodeficiency virus 1; assay: Antiviral activity against HIV1 3B infected in human MT4 cells assessed as protection against virus-induced cytopathic effect after 5 days MTT assay; format: functional, cell-based; conditions: Human immunodeficiency virus 1, 3B, MT4, 120 h; method in brief: as §1
[30] = Cytotoxicity against human M14 cells assessed as cell growth at 10^-5 M after 48 hrs by SRB assay relative to control; format: functional; conditions: M14, 48 h, read-out: Activity; method in brief: as §2

Structure (SMILES) | EC50 [1] [µg/mL] | growth at 10 µM [2] [%] | growth at 10 µM [3] [%] | growth at 10 µM [4] [%] | growth at 10 µM [5] [%] | growth at 10 µM [6] [%] | selectivity ratio [7] | growth at 10 µM [8] [%] | growth at 10 µM [9] [%] | IC50 at 48 h [10] [µg/mL] | growth at 10 µM [11] [%] | growth at 10 µM [12] [%] | growth at 10 µM [13] [%] | growth at 10 µM [14] [%] | growth at 10 µM [15] [%] | growth at 10 µM [16] [%] | growth at 10 µM [17] [%] | growth at 10 µM [18] [%] | growth at 10 µM [19] [%] | selectivity ratio [20] | other results
CC(=O)Nc1ccc(OCc2nnc(SCC(=O)Nc3ccc(Br)cc3)n2Cc2ccccc2)cc1 | > 3.99 | 54.2 | 70 | 101 | 53.2 | 80.2 | ≤ 1 | 85.7 | 102 | > 100 | 69.8 | 75 | 80.3 | 88.5 | 74.3 | 105 | 92 | 63.8 | 66 | ≤ 1 | growth at 10 µM [21]: 72.5%; growth at 10 µM [22]: 72.4%; growth at 10 µM [23]: 60.4%; growth at 10 µM [24]: 110%; growth at 10 µM [25]: 92.3%; growth at 10 µM [26]: 93.9%; growth at 10 µM [27]: 83.2%; growth at 10 µM [28]: 52.8%; EC50 [29]: > 3.99 µg/mL; growth at 10 µM [30]: 43.5%
Cc1ccc(C(C)C)c(OCc2nnc(SCC(=O)Nc3ccc(S(N)(=O)=O)cc3)n2Cc2ccccc2)c1 | > 13 | 31.1 | 55.5 | 88.8 | 66.1 | 70.7 | < 1 | 81.6 | 89.3 | > 100 | 50.3 | 69.1 | 66.6 | 64.6 | 76.4 | 90.2 | 99.4 | 68.2 | 76.2 | < 1 | growth at 10 µM [21]: 81.1%; growth at 10 µM [22]: 65.8%; growth at 10 µM [23]: 64.2%; growth at 10 µM [24]: 109%; growth at 10 µM [25]: 88.4%; growth at 10 µM [26]: 72.4%; growth at 10 µM [27]: 90.1%; growth at 10 µM [28]: 42.7%; EC50 [29]: > 13 µg/mL; growth at 10 µM [30]: 87.3%
Cc1ccc(C(C)C)c(OCc2nnc(SCC(=O)Nc3ccc(Cl)cc3)n2Cc2ccccc2)c1 | > 65.9 | 71.9 | 69.6 | 33.4 | 52.9 | 88.1 | < 1 | 56.5 | 113 | > 100 | 90.5 | 75.7 | 88 | 40.9 | 17.7 | 78.2 | 93.2 | 83.9 | 103 | < 1 | growth at 10 µM [21]: 93.9%; growth at 10 µM [22]: 97.4%; growth at 10 µM [23]: 76.7%; growth at 10 µM [24]: 109%; growth at 10 µM [25]: 80.3%; growth at 10 µM [26]: 70%; growth at 10 µM [27]: 69.4%; growth at 10 µM [28]: 53.6%; EC50 [29]: > 65.9 µg/mL; growth at 10 µM [30]: 99%
